{"source": "paper PMC4317571", "about": "(Structure (London, England : 1993), 2015)", "key": {"p53K382me2 in U2OS cells": {"system": "p53K382me2 in U2OS cells", "assay": "Immunoblot of immunoprecipitated p53: anti-p53K382me2 reactivity", "assay_type": "cell-based, human", "how_it_was_run": "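Sub-confluent U2OS cells were grown in DMEM with 10% FBS and left untreated or given doxorubicin for 4 h. TSA (400 nM) was given for 1 h, in combined treatment added 3 h after doxorubicin. Cells were lysed in Tris pH 7.4/NaCl/Triton buffer with inhibitors. p53 was pulled down from 1 mg protein on DO-1 agarose overnight at 4 °C and eluted non-reducing at 70 °C. Blots were probed overnight at 4 °C with anti-K382me2 and a light-chain-specific secondary.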"}, "[1]": {"system": "p300/CBP at p53 target regions", "assay": "p300 ChIP-seq enrichment at p53 target regions", "assay_type": "cell-based", "conditions": "meta-analysis of public ChIP-seq data, mouse ES cells"}, "GST 53BP1-TTD": {"system": "GST 53BP1-TTD", "assay": "Biotinylated p53 peptide microarray binding of GST-tagged 53BP1 TTD", "conditions": "biotinylated p53 peptides; four replicate array binding experiments", "how_it_was_run": "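Biotinylated p53 C-terminal peptides (residues 366–390) printed on streptavidin-coated glass slides, then probed with GST-tagged 53BP1 TTD. Binding is shown as normalized mean intensity on a 0 (undetectable) to 1 (strong) scale from four replicate array experiments. Agreement between duplicate arrays was assessed by linear regression correlation.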"}, "[2]": {"system": "anti-p53K382me2 antibodies", "assay": "Dot-blot reactivity of anti-p53K382me2 antibody toward p53 peptides", "assay_type": "binding, rabbit", "conditions": "relative to p53K381acK382me2 peptide, residues 377–386"}, "53BP1 TTD, wild type": {"molecular_target": "53BP1 TTD, wild type (Homo sapiens, UniProt Q12888)", "sequence (Q12888 1484-1603 limits assumed)": "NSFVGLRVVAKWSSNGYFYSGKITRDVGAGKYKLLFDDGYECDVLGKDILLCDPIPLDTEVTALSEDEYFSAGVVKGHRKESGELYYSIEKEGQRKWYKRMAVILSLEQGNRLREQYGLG", "assay": "NMR binding to 53BP1 TTD", "conditions": "15N-labeled TTD, peptide titrated in"}}, "note": "Where no end group is shown, it is not given here. Me2 = dimethyl on the lysine side-chain amine"}
{"molecule": "CC(/C=C/C(=O)NO)=C\\[C@@H](C)C(=O)c1ccc(N(C)C)cc1", "note": "[TSA]", "values": [{"measurement": "p53K382me2 level under basal conditions (in words)", "setting": "p53K382me2 in U2OS cells; basal, with TSA 400 nM, 1 h", "value": "little p53K382me2 was present"}]}
{"molecule": "COc1cccc2c1C(=O)c1c(O)c3c(c(O)c1C2=O)C[C@@](O)(C(=O)CO)C[C@@H]3O[C@H]1C[C@H](N)[C@H](O)[C@H](C)O1", "note": "[doxorubicin]", "values": [{"measurement": "p53K382me2 level in immunoprecipitated p53 (in words)", "setting": "p53K382me2 in U2OS cells; doxorubicin 4 h (5 µg/mL in legend, 0.5 µg/mL in method)", "value": "increased substantially"}, {"measurement": "p300/CBP at p53 target regions (in words)", "setting": "[1]", "value": "enrichment of p300/CBP"}]}
{"molecule": "p53K370me2: p53 CTD peptide dimethylated at K370 (SSHLK(Me2)SKKGQSTSRHKKLMFKTEGP; also: biotin label, position not given here)", "values": [{"measurement": "GST-TTD binding in peptide microarray (in words)", "setting": "GST 53BP1-TTD", "value": "more weakly"}]}
{"molecule": "p53K372me2: p53 CTD peptide dimethylated at K372 (SSHLKSK(Me2)KGQSTSRHKKLMFKTEGP; also: biotin label, position not given here)", "values": [{"measurement": "GST-TTD binding in peptide microarray (in words)", "setting": "GST 53BP1-TTD", "value": "more weakly"}]}
{"molecule": "p53K382me2: p53 peptide dimethylated at K382 (residues 377–386; biotinylated 366–390 for microarray) (SSHLKSKKGQSTSRHKK(Me2)LMFKTEGP; also: biotin label, position not given here)", "values": [{"measurement": "anti-p53K382me2 antibody reactivity, fold weaker than with p53K381acK382me2 peptide", "setting": "[2]", "value": 16, "unit": "fold"}, {"measurement": "chemical shift changes in 1H,15N HSQC spectra of TTD (in words)", "setting": "53BP1 TTD, wild type", "value": "most significant changes in the K382me2-binding cage"}]}
{"molecule": "p53K382me2K386ac: biotinylated p53 CTD peptide with K382me2 and K386ac (SSHLKSKKGQSTSRHKK(Me2)LMFK(Ac)TEGP; also: biotin label, position not given here)", "values": [{"measurement": "GST-TTD binding in peptide microarray (in words)", "setting": "GST 53BP1-TTD", "value": "recognizes"}]}
